Measurements as given in ChEMBL document CHEMBL1147590, “Synthesis and antitumor activity of s-tetrazine derivatives” (Bioorg Med Chem Lett, 2004).

Key:
P388 [1] = assay: In vitro rate of inhibition of P388 tumor cell growth at 10E-7 mol/L; type: functional, Mus musculus; conditions: at 0.1 µM
P388 [2] = assay: Rate of inhibition of P388 tumor cell growth at a concentration of 3.125 uM; type: functional, Mus musculus
Summary of the method: (§1)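 P-388 tumour cell growth inhibition was read out in vitro by the MTT method.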

P388 [3] = assay: In vitro rate of inhibition of P388 tumor cell growth at 10E-4 mol/L; type: functional, Mus musculus; conditions: at 100 µM
P388 [4] = assay: Rate of inhibition of P388 tumor cell growth at a concentration of 1.563 uM; type: functional, Mus musculus; summary of the method: as §1
MCF7 [5] = assay: Rate of inhibition of MCF-7 tumor cell growth at a concentration of 0.5 uM; type: functional, Homo sapiens
Bel-7402 [6] = assay: Rate of inhibition of Bel-7402 tumor cell growth at a concentration of 0.313 uM; type: functional, Homo sapiens
A549 [7] = assay: In vitro rate of inhibition of A-549 tumor cell growth at 10E-4 mol/L; type: functional, Homo sapiens; conditions: at 100 µM
A549 [8] = assay: Rate of inhibition of A-549 tumor cell growth at a concentration of 0.25 uM; type: functional, Homo sapiens
Summary of the method: (§2)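 A-549 tumour cell growth inhibition was measured in vitro by the SRB (sulforhodamine B) method.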

P388 [9] = assay: Rate of inhibition of P388 tumor cell growth at a concentration of 0.781 uM; type: functional, Mus musculus; summary of the method: as §1
MCF7 [10] = assay: Inhibitory concentration of compound against MCF-7 cell line; type: functional, cell-based; conditions: Homo sapiens
A549 [11] = assay: Rate of inhibition of A-549 tumor cell growth at a concentration of 0.0625 uM; type: functional, Homo sapiens; summary of the method: as §2
A549 [12] = assay: In vitro rate of inhibition of A-549 tumor cell growth at 10E-8 mol/L; type: functional, Homo sapiens; conditions: at 0.01 µM
Bel-7402 [13] = assay: Rate of inhibition of Bel-7402 tumor cell growth at a concentration of 1.25 uM; type: functional, Homo sapiens
P388 [14] = assay: In vitro rate of inhibition of P388 tumor cell growth at 10E-5 mol/L; type: functional, Mus musculus; conditions: at 10 µM
Bel-7402 [15] = assay: Rate of inhibition of Bel-7402 tumor cell growth at a concentration of 2.5 uM; type: functional, Homo sapiens
A549 [16] = assay: In vitro rate of inhibition of A-549 tumor cell growth at 10E-6 mol/L; type: functional, Homo sapiens; conditions: at 1 µM
P388 [17] = assay: Rate of inhibition of P388 tumor cell growth at a concentration of 0.195 uM; type: functional, Mus musculus; summary of the method: as §1
Bel-7402 [18] = assay: Rate of inhibition of Bel-7402 tumor cell growth at a concentration of 5.0 uM; type: functional, Homo sapiens
MCF7 [19] = assay: Rate of inhibition of MCF-7 tumor cell growth at a concentration of 0.25 uM; type: functional, Homo sapiens
Bel-7402 [20] = assay: Rate of inhibition of Bel-7402 tumor cell growth at a concentration of 0.625 uM; type: functional, Homo sapiens
A549 [21] = assay: Inhibitory concentration of compound against A-549 cell line; type: functional, cell-based; conditions: Homo sapiens; summary of the method: as §2
A549 [22] = assay: Rate of inhibition of A-549 tumor cell growth at a concentration of 0.5 uM; type: functional, Homo sapiens; summary of the method: as §2
A549 [23] = assay: Rate of inhibition of A-549 tumor cell growth at a concentration of 1 uM; type: functional, Homo sapiens; summary of the method: as §2
A549 [24] = assay: In vitro rate of inhibition of A-549 tumor cell growth at 10E-7 mol/L; type: functional, Homo sapiens; conditions: at 0.1 µM
P388 [25] = assay: In vitro rate of inhibition of P388 tumor cell growth at 10E-6 mol/L; type: functional, Mus musculus; conditions: at 1 µM
P388 [26] = assay: Inhibitory concentration of compound against P388 tumor cell growth; type: functional, cell-based; conditions: Mus musculus; summary of the method: as §1
Bel-7402 [27] = assay: Inhibitory concentration of compound against Bel-7402 cell line; type: functional, cell-based; conditions: Homo sapiens
A549 [28] = assay: Rate of inhibition of A-549 tumor cell growth at a concentration of 0.125 uM; type: functional, Homo sapiens; summary of the method: as §2
P388 [29] = assay: Rate of inhibition of P388 tumor cell growth at a concentration of […] uM; type: functional, Mus musculus; summary of the method: as §1
MCF7 [30] = assay: Rate of inhibition of MCF-7 tumor cell growth at a concentration of 1.0 uM; type: functional, Homo sapiens
A549 [31] = assay: In vitro rate of inhibition of A-549 tumor cell growth at 10E-5 mol/L; type: functional, Homo sapiens; conditions: at 10 µM
MCF7 [32] = assay: Rate of inhibition of MCF-7 tumor cell growth at a concentration of 0.125 uM; type: functional, Homo sapiens
P388 [33] = assay: In vitro rate of inhibition of P388 tumor cell growth at 10E-8 mol/L; type: functional, Mus musculus; conditions: at 0.01 µM

Structure (SMILES): CC1=NN(C(=O)Nc2cccc(C)c2)C(C)=NN1C(=O)Nc1cccc(C)c1
- Rate of inhibition (P388 [1]): 96.8%
- Rate of inhibition (P388 [2]): 97.3%
- Rate of inhibition (P388 [3]): 96.8%
- Rate of inhibition (P388 [4]): 91.1%
- Rate of inhibition (MCF7 [5]): 64.3%
- Rate of inhibition (Bel-7402 [6]): 27.4%
- Rate of inhibition (A549 [7]): 84.8%
- Rate of inhibition (A549 [8]): 0%
- Rate of inhibition (P388 [9]): 83.1%
- IC50 (MCF7 [10]): 500 nM
- Rate of inhibition (A549 [11]): 0%
- Rate of inhibition (A549 [12]): 80.3%
- Rate of inhibition (Bel-7402 [13]): 77.8%
- Rate of inhibition (P388 [14]): 96.8%
- Rate of inhibition (Bel-7402 [15]): 89%
- Rate of inhibition (A549 [16]): 80.3%
- Rate of inhibition (P388 [17]): 2.3%
- Rate of inhibition (Bel-7402 [18]): 87.8%
- Rate of inhibition (MCF7 [19]): 35.7%
- Rate of inhibition (Bel-7402 [20]): 54.2%
- IC50 (A549 [21]): 700 nM
- Rate of inhibition (A549 [22]): 36.6%
- Rate of inhibition (A549 [23]): 93.6%
- Rate of inhibition (A549 [24]): 81.8%
- Rate of inhibition (P388 [25]): 98.4%
- IC50 (P388 [26]): 600 nM
- IC50 (Bel-7402 [27]): 600 nM
- Rate of inhibition (A549 [28]): 0%
- Rate of inhibition (P388 [29]): 55.4%
- Rate of inhibition (MCF7 [30]): 71.2%
- Rate of inhibition (A549 [31]): 83.3%
- Rate of inhibition (MCF7 [32]): 1.1%
- Rate of inhibition (P388 [33]): 96.8%
